The text below walks through data of ChEMBL document CHEMBL1649417, “α,β-Unsaturated carbonyl system of chalcone-based derivatives is responsible for broad inhibition of proteasomal activity and preferential killing of human papilloma virus (HPV) positive cervical cancer cells” (J Med Chem, 2011).

The IC50 is the concentration that inhibits the measured activity by half. Higher therefore signals lower potency.

Activity calls are given as the source filed them. No cut-off for these calls is given here.

The test system of series [1] is HeLa. The series can be described thus: Cytotoxicity against HPV18 transformed human HeLa cells after 48 hrs by XTT assay. The format is functional, cell-based. The essentials: (§1)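 ATCC lines grown in DMEM with 10% FBS, penicillin/streptomycin, 5% CO2; 1,000 cells/well exposed to compound (HeLa and CaSki tested over 100 to 0.01 µM). After treatment, XTT labeling mixture for 4 h, absorbance at 450 nm. Triplicate runs; IC50 is the average of three independent determinations.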

The subject of series [2] is CaSki (Homo sapiens). The series can be described thus: Cytotoxicity against CaSki transformed human cervical carcinoma cells after 48 hrs by XTT assay. (Tetrazolium dyes change colour on reduction, which living cells bring about.)
The test system of series [3] is HeLa. The series can be described thus: Increase of polyubiquitinated accumulation in human HeLa cells at 10 uM after 8 hrs by immunoblotting. The format is functional, cell-based. The method, boiled down:
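HeLa cells treated 8 h with or without compound, then lysates immunoblotted for poly-ubiquitinated proteins; β-actin antibody to confirm equal loading; bortezomib positive control.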
Background: A western blot detects proteins with antibodies after separation by electrophoresis.

Series [4] is described as follows: Inhibition of chymotrypsin-like activity of 20S proteasome isolated from human LCL after 30 mins by fluorimetric analysis. The method, boiled down:
(§2)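 Semipurified proteasome from lymphoblastoid cells: glass-bead lysis in Tris pH 7.5/MgCl2/DTT/2 mM ATP/sucrose buffer, differential and 100,000g ultracentrifugation. Preincubated with inhibitor 30 min at 37°C, then 45 min at 37°C with Suc-LLVY-AMC (chymotrypsin-like), Boc-LRR-AMC (trypsin-like) or Ac-YVAD-AMC (caspase/PGPH-like) in 50 mM Tris pH 7.5, 5 mM MgCl2, 1 mM DTT. Quenched with 1% SDS; ex 380/em 440 nm; percent inhibition versus untreated.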

Series [5] in a line: Inhibition of trypsin-like activity of 20S proteasome isolated from human LCL after 30 mins by fluorimetric analysis. The essentials:
as §2

Series [6] is described as follows: Inhibition of PGPH-like activity of 20S proteasome isolated from human LCL after 30 mins by fluorimetric analysis. The essentials:
as §2

Series [7] deals with HeLa. The series can be described thus: Inhibition of proteasome activity in human HeLa cells assessed as induction of ubiquitinG76V-FL reporter level at 1 uM after 8 hrs by luciferase assay. The method, boiled down: (§3)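 HeLa transiently transfected with Ub(G76V)4-FL or CMV-FL control, replated 24 h later at 1×10^4 cells/well, drug added after 18 h attachment. Luciferase measured in cell lysate, RLU expressed as % of control; SE from three independent experiments.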

In series [8] the test system is HeLa. The series can be described thus: Inhibition of proteasome activity in human HeLa cells assessed as induction of ubiquitinG76V-FL reporter level at 5 nM after 8 hrs by luciferase assay. The conditions noted are these: 1 µM, in the assay text read “at 1 µM” for “at 5 nM”. The method, boiled down: as §3
The target of series [9] is Cathepsin D (Homo sapiens) (UniProt P07339). Briefly: Inhibition of cathepsin D up to 50 uM by fluorometric analysis.
Sequence of Cathepsin D (Homo sapiens) (P07339 65-162 limits assumed): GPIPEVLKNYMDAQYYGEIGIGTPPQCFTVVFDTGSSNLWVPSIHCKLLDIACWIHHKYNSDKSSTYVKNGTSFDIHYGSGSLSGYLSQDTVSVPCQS
Sequence of Cathepsin D (Homo sapiens) (P07339 169-412 limits assumed): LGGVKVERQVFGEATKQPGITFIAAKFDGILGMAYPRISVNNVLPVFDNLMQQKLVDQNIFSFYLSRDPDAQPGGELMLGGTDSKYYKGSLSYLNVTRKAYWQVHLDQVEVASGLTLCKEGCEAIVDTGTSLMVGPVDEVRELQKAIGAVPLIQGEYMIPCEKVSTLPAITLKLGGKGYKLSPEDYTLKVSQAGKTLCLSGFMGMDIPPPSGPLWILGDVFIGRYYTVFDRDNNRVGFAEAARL
Series [10] can be described thus: Inhibition of calpain up to 50 uM by fluorometric analysis.
The test system of series [11] is SiHa. Briefly: Cytotoxicity against HPV16 transformed human SiHa cells after 48 hrs by XTT assay. The format is functional, cell-based. The essentials: as §1
In series [12] the test system is ME-180. The series can be described thus: Cytotoxicity against HPV58 transformed human ME180 cells after 48 hrs by XTT assay. The format is functional, cell-based. The method, boiled down:
as §1

Series [13] can be described thus: Cytotoxicity against human keratinocytes assessed as effect on cell viability at 1.6 to 25 uM after 48 hrs by XTT assay. The format is cell-based. The conditions noted are these: keratinocyte. The essentials: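 Primary keratinocytes cultured in defined Keratinocyte-SFM, treated 48 h at the indicated concentrations, 1,000 cells/well. XTT reagent for 4 h, absorbance at 450 nm; viability plotted as fraction of untreated control cultures; triplicate.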

On to `CN1C/C(=C\c2ccc(B(O)O)cc2)C(=O)/C(=C/c2ccc(B(O)O)cc2)C1`, for which the results for the IC50 in [1] and in series [2] were 8 µM and 9 µM, respectively.

As to `O=C(O)CC[C@H](NC(=O)N1C/C(=C\c2ccc(Cl)c(Cl)c2)C(=O)/C(=C/c2ccc(Cl)c(Cl)c2)C1)C(=O)N[C@@H](CC(=O)O)C(=O)O`, the IC50 in series [1] and in series [2] was over 50 µM throughout.

As for `N=C(N)NCCC[C@H](NC(=O)N1C/C(=C\c2ccc(Cl)c(Cl)c2)C(=O)/C(=C/c2ccc(Cl)c(Cl)c2)C1)C(=O)N[C@@H](CCCCN)C(=O)O`, the IC50 in series [1] and in series [2] was over 50 µM throughout.

Regarding `O=C(O)CC[C@H](NC(=O)N1C/C(=C\c2ccc(Cl)c(Cl)c2)C(=O)/C(=C/c2ccc(Cl)c(Cl)c2)C1)C(=O)O`, the IC50 in series [1] and in series [2] was over 50 µM in each case. Further, the outcome in series [3] was inactive.

`CC(C)C[C@H](NC(=O)N1C/C(=C\c2ccc(Cl)c(Cl)c2)C(=O)/C(=C/c2ccc(Cl)c(Cl)c2)C1)C(=O)O`: the IC50 in [1] is 10 µM; in series [4] it was 9.3 µM; in series [5], over 10 µM; in series [6] it was over 10 µM; in [2], 20 µM. For the same compound, the result in series [3] was Active.

As to `O=C1/C(=C/c2ccc(Cl)c(Cl)c2)CN(C(=O)N[C@@H](Cc2ccccc2)C(=O)N[C@@H](Cc2ccc(O)cc2)C(=O)O)C/C1=C\c1ccc(Cl)c(Cl)c1`, the IC50 in series [1] and in series [2] was over 50 µM throughout.

As to `N=C(N)NCCC[C@H](NC(=O)[C@H](CCCCN)NC(=O)N1C/C(=C\c2ccc(Cl)c(Cl)c2)C(=O)/C(=C/c2ccc(Cl)c(Cl)c2)C1)C(=O)O`, the IC50 in [1] and in series [2] was over 50 µM throughout.

Take `NCCCC[C@H](NC(=O)N1C/C(=C\c2ccc(Cl)c(Cl)c2)C(=O)/C(=C/c2ccc(Cl)c(Cl)c2)C1)C(=O)O`: the IC50 in series [1] and in series [2] was over 50 µM in each case.

As to `CC(C)C[C@H](NC(=O)[C@H](Cc1ccccc1)NC(=O)c1cnccn1)B(O)O`, the inhibition entry in series [7] and in series [8] was “Active” throughout.

Take `O=C1/C(=C/c2ccc(Cl)c(Cl)c2)CN(C(=O)N[C@@H](Cc2ccc(O)cc2)C(=O)O)C/C1=C\c1ccc(Cl)c(Cl)c1`: the concentration for half-maximal inhibition (IC50) in series [1] is 10 µM; in series [4], 4.2 µM; in series [5] it was 8.4 µM; in series [6], over 10 µM; in series [2], 10 µM. Besides, the result in [3] was Active.

Turning to `O=C1/C(=C/c2ccc(Cl)c(Cl)c2)CN(C(=O)N[C@@H](Cc2ccccc2)C(=O)O)C/C1=C\c1ccc(Cl)c(Cl)c1`, the IC50 in [1] is 0.32 µM; in series [4], 4.8 µM; in [5], 6.6 µM; in series [6] it was 6.2 µM; in series [2], 1.5 µM. The outcome in [3] was Active. Also, the inhibition result in series [9] and in series [10] was “inactive” each time. In addition, the Activity entry in [11] was “Dose-dependent effect”; in [12], “Dose-dependent effect”; in series [13], “Non-toxic”. In addition, the inhibition entry in series [7] and in series [8] was “Active” each time.
